Source: ChEMBL document CHEMBL4351018, “Novel phenanthridin-6(5H)-one derivatives as potent and selective BET bromodomain inhibitors: Rational design, synthesis and biological evaluation” (Eur J Med Chem, 2019)

Columns and labels:
[1] = molecular target: Bromodomain-containing protein 4 (Homo sapiens, UniProt O60885); assay: Binding affinity to recombinant human His-tagged BRD4 bromodomain 2 expressed in […] insect cells using biotinylated H4(1 to 21)K5/8/12/16Ac peptide as substrate at 20 uM preincubated for 30 mins followed by substrate addition and measured after 30 mins by Alpha screen assay relative to control
A549 [2] = assay: Antiproliferative activity against human A549 cells incubated for 48 hrs by MTT assay; format: functional, cell-based; details: A549, 48 h
In short: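 Cells kept in DMEM or RPMI 1640 with 10% FBS at 37 °C, 5% CO2. MTT added for 4 h at 37 °C, formazan dissolved in DMSO, OD read at 570 nm. Survival % taken relative to blank and control wells. Triplicate runs; IC50 from curve fit.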

A549 [3] = assay: Induction of apoptosis in human A549 cells assessed as late apoptotic cells at 0.3 uM incubated for 48 hrs by annexin V-FITC/PI double staining based flow cytometric analysis (reference value: 0.039%); format: functional
A549 [4] = assay: Induction of apoptosis in human A549 cells assessed as necrotic cells at 0.3 uM incubated for 48 hrs by annexin V-FITC/PI double staining based flow cytometric analysis (reference value: 0%); format: functional
A549 [5] = assay: Induction of apoptosis in human A549 cells assessed as late apoptotic cells at 1.0 uM incubated for 48 hrs by annexin V-FITC/PI double staining based flow cytometric analysis (reference value: 0.039%); format: functional
A549 [6] = assay: Induction of apoptosis in human A549 cells assessed as viable cells at 3.0 uM incubated for 48 hrs by annexin V-FITC/PI double staining based flow cytometric analysis (reference value: 98.2%); format: functional; details: A549, 48 h, read-out: Activity
A549 [7] = assay: Induction of apoptosis in human A549 cells assessed as early apoptotic cells at 3.0 uM incubated for 48 hrs by annexin V-FITC/PI double staining based flow cytometric analysis (reference value: 1.76%); format: functional
A549 [8] = assay: Induction of apoptosis in human A549 cells assessed as viable cells at 5.0 uM incubated for 48 hrs by annexin V-FITC/PI double staining based flow cytometric analysis (reference value: 98.2%); format: functional; details: A549, 48 h, read-out: Activity
A549 [9] = assay: Induction of apoptosis in human A549 cells incubated for 48 hrs by annexin V-FITC/PI double staining based flow cytometric analysis; format: functional, cell-based
[10] = Metabolic stability in human liver microsomes assessed as half life at 1 uM measured for 0.025 to 2 hrs in presence of betaNADPH by LC-MS/MS analysis; format: ADME, Microsome
In short: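 1 μM compound incubated at 37 °C with human liver microsomes (0.5 mg/mL), 1.7 mM β-NADPH and 3.3 mM MgCl2 in 0.1 M phosphate buffer pH 7.4, with DMSO below 0.1%. Remaining parent measured by LC-MS/MS; half-life from concentration-time regression.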

[11] = Half life in Sprague-Dawley rat at 10 mg/kg, po measured for 0.083 to 24 hrs by LC-MS/MS analysis; format: ADME, organism-based; details: in vivo
A549 [12] = assay: Induction of cell cycle arrest in human A549 cells assessed as increase in accumulation at G1 phase incubated for 48 hrs by BrdU/PI staining based flow cytometric analysis; format: functional
In short: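 Subconfluent A549 cells exposed 48 h to 0.3–5.0 μM with DMSO vehicle control. Pulse-labelled with 10 μM BrdU for 30 min at 37 °C before harvest. Fixed in 70% ethanol, denatured in 2 M HCl, neutralised, then stained with fluorescein anti-BrdU antibody and propidium iodide. Analysed by flow cytometry with 488 nm excitation.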

Activity [1]: > 70% | IC50 (A549 [2]): 750 nM | half-life at 1 µM [10]: 4.17 h | half-life [11]: 3.87 h
SMILES: COc1ccc(Cl)cc1S(=O)(=O)Nc1ccc2[nH]c(=O)c3ccccc3c2c1
Activity (A549 [3]): 2.63% | Activity (A549 [4]): 0.02% | Activity (A549 [5]): 6.13% | viability at 3 µM (A549 [6]): 24.6% | Activity (A549 [7]): 68.3% | viability at 5 µM (A549 [8]): 19.7% | Activity (A549 [9]): Dose-dependent effect | Activity (A549 [12]): Dose-dependent effect
